Test results taken from ChEMBL document CHEMBL4680104, “Structure-Based Optimization of Small-Molecule Inhibitors for the β-Catenin/B-Cell Lymphoma 9 Protein-Protein Interaction” (J Med Chem, 2018).

How the values were obtained:
SW480 [1] = test: Cytotoxic activity in human SW480 cells at 50 to 100 uM incubated for 4 hrs by LDH release assay; assay type: cell-based; settings: sw480, 4 h, dose 50-100 µM
Summary of the method: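 SW480 cells were seeded at 2 × 10^4 cells/well and kept overnight at 37 °C. They were then exposed to a range of inhibitor concentrations for 4 h. LDH in the culture supernatant was measured with a diagnostic kit by absorbance at 490 nm. Percent cytotoxicity was calculated from experimental release against maximum release, with background subtracted. Run in triplicate.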

MDA-MB-231 = test: Cytotoxicity in human MDA-MB-231 cells assessed as reduction in cell viability incubated for 72 hrs by MTS assay; assay type: functional, cell-based; settings: MDA-MB-231, 72 h
Summary of the method: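 Triple-negative breast cancer line seeded at 5 × 10^3 cells/well, held overnight at 37 °C, then exposed to inhibitor over a concentration range for 72 h. Viability read out with a fresh 1:19 mix of PMS (0.92 mg/mL) and MTS (2 mg/mL), incubated 3 h at 37 °C, A490 measured.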

[2] = molecular target: T1, beta-catenin-B-cell lymphoma 9 protein complex (Homo sapiens, UniProt P35222); test: Inhibition of protein interaction between C-terminal 6x-histidine tagged full-length beta-catenin (1 to 781 residues) (unknown origin)/N-terminal biotinylated human BCL9 ( 350 to 375 residues) incubated for 1 hr by Alpha-screen competitive inhibition assay; assay type: protein-complex assay
T1 sequence (P35222 whole entry): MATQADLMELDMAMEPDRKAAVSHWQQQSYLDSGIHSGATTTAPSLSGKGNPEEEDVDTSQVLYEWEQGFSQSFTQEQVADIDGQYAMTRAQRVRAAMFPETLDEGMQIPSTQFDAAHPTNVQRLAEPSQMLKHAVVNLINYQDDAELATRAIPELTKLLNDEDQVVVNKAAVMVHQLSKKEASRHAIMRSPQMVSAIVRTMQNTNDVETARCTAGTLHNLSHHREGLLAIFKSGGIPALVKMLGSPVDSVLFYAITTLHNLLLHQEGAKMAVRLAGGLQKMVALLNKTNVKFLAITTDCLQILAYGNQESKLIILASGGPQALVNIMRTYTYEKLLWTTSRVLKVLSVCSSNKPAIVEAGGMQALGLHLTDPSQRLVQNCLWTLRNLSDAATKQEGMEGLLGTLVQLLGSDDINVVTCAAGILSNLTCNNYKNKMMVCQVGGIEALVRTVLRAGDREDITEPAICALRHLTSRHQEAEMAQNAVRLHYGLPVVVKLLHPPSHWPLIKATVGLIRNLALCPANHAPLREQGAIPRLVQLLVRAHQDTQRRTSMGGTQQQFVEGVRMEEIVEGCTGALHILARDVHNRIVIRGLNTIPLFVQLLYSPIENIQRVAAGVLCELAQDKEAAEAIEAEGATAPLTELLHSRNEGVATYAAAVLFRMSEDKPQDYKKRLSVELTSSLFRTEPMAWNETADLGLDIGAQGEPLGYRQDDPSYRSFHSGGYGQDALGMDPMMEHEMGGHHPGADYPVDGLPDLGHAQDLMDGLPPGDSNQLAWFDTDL
T1 sequence (O00512 whole entry): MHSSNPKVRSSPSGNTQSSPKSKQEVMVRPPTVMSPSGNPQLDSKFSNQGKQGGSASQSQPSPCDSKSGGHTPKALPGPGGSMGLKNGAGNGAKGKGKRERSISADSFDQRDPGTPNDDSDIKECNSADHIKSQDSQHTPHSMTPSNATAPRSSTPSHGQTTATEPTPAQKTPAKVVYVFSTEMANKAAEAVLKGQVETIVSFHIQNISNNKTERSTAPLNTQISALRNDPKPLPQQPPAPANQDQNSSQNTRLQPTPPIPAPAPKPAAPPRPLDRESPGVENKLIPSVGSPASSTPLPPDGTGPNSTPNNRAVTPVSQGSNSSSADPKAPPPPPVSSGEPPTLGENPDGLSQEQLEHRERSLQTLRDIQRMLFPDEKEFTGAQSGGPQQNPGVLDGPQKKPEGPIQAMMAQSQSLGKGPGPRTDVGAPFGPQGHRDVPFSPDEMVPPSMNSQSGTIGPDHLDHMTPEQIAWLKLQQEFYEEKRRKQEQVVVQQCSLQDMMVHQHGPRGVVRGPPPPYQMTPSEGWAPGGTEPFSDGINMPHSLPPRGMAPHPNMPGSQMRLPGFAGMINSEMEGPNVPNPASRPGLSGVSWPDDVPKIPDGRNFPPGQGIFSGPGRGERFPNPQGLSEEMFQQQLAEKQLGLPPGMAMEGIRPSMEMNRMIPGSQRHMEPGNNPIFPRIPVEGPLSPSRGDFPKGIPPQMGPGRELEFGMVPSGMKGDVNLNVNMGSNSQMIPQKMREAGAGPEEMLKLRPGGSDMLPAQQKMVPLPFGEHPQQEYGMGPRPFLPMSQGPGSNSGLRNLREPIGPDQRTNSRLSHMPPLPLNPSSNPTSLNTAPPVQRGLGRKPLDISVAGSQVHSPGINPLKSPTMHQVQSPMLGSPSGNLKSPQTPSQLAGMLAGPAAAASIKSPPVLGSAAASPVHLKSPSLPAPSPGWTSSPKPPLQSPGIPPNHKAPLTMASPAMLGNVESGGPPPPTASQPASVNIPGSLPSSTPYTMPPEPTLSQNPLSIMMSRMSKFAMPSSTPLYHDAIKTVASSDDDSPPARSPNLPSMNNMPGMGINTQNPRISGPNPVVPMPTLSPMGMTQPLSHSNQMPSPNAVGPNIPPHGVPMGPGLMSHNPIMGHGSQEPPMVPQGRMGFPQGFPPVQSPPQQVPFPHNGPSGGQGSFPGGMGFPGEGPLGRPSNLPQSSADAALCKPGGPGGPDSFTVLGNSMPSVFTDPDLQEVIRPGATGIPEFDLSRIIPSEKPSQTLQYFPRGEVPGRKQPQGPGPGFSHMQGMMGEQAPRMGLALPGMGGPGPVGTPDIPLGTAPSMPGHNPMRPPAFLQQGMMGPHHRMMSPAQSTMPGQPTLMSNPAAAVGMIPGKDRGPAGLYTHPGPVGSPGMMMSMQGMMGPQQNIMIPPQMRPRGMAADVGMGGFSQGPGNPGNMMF
Summary of the method: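 Full-length β-catenin (residues 1–781) with a C-terminal His6 tag was expressed in E. coli BL21(DE3) after IPTG induction at 20 °C. It was purified by Ni-NTA, anion-exchange and size-exclusion chromatography. For the assay, 40 nM β-catenin was preincubated for 30 min at 4 °C with 5 nM biotinylated BCL9 or 10 nM biotinylated E-cadherin. Inhibitor was then added for 1 h at 4 °C, followed by 10 μg/mL donor and acceptor beads for 1 h at 4 °C. IC50 was obtained by nonlinear fit and converted to Ki by the Nikolovska-Coleska method. Triplicate, mean ± SD.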

SW480 [3] = test: Cytotoxicity in human SW480 cells assessed as reduction in cell viability incubated for 72 hrs by MTS assay; assay type: functional, cell-based; settings: SW480, 72 h
Summary of the method: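 Cells seeded at 5 × 10^3 cells/well, kept overnight at 37 °C, then exposed to inhibitors at various concentrations for 72 h. Viability read with a freshly mixed PMS (0.92 mg/mL) : MTS (2 mg/mL) reagent at 1:19, incubated 3 h at 37 °C, A490 measured. […] Triplicate; mean ± SD.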

Ki [2] | SMILES | Activity (SW480 [1]) | IC50 (MDA-MB-231) | IC50 (SW480 [3])
1300 nM | Cl.Cl.O=C(Nc1ccc(O[C@H]2CCNC2)c(-c2ccc(F)cc2)c1)c1ccc(O[C@H]2CCNC2)c(-c2ccc3cc(F)ccc3c2)c1 | Toxic | 2100 nM | 1800 nM
8700 nM | Cl.Cl.O=C(Nc1ccc(O[C@H]2CCNC2)c(-c2ccc(F)cc2)c1)c1cnc(O[C@H]2CCNC2)c(-c2ccc(F)c(F)c2)c1 | Toxic | 3600 nM | 3000 nM
1300 nM | Cl.Cl.O=C(Nc1ccc(O[C@H]2CCNC2)c(-c2ccc(F)cc2)c1)c1ccc(O[C@H]2CCNC2)c(-c2ccc3ccsc3c2)c1 | Toxic | 2800 nM | 2000 nM

Second part, the molecule before the results:

SMILES | Ki [2] | Activity (SW480 [1]) | IC50 (MDA-MB-231) | IC50 (SW480 [3])
Cl.Cl.O=C(Nc1ccc(O[C@H]2CCNC2)c(-c2ccc(F)cc2)c1)c1ccc(O[C@H]2CCNC2)c(-c2ccc(F)c(F)c2)c1 | 2100 nM | Toxic |  | 
Cl.Cl.O=C(Nc1ccc(O[C@H]2CCNC2)c(-c2ccc(F)cc2)c1)c1ccc(O[C@H]2CCNC2)c(C2CCC(C(F)(F)F)CC2)c1 (some centres undefined) | 4200 nM | Toxic | 2300 nM | 3600 nM
Cl.Cl.O=C(Nc1ccc(O[C@@H]2CCNC2)c(-c2cccc(-c3nn[nH]n3)c2)c1)c1ccc(O[C@H]2CCNC2)c(-c2ccc(F)c(F)c2)c1 |  |  | 73000 nM | 41000 nM
Cc1cc(F)ccc1-c1cc(NC(=O)c2ccc(O[C@H]3CCNC3)c(-c3ccc(F)c(F)c3)c2)ccc1O[C@H]1CCNC1.Cl.Cl | 3500 nM | Toxic | 4100 nM | 900 nM
